Values after ≈ are worked out from the molar mass of the structure shown.
Key:
[1] = system: Streptococcus pneumoniae; assay: Antimicrobial activity against Streptococcus pneumoniae MTCC 1936 by broth microdilution method; format: functional
[2] = system: Bacillus subtilis; assay: Antimicrobial activity against Bacillus subtilis MTCC 441 by broth microdilution method; format: functional
Method in brief: (§1)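 Broth microdilution following NCCLS. Compounds were diluted in 2% DMSO in water. Fungi were grown in Sabouraud dextrose broth. Inoculum was set to 10⁸ CFU mL⁻¹ by turbidity. A primary serial-dilution screen was followed by a secondary set of lower dilutions for primary actives. Tubes were incubated at 37 °C, with growth noted at 24 and 48 h. MIC was the highest dilution preventing turbidity after spot subculture.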

[3] = system: Clostridium tetani; assay: Antimicrobial activity against Clostridium tetani MTCC 449 by broth microdilution method; format: functional
[4] = system: Escherichia coli; assay: Antimicrobial activity against Escherichia coli MTCC 443 by broth microdilution method; format: functional; method in brief: as §1
[5] = system: Salmonella typhi; assay: Antimicrobial activity against Salmonella typhi MTCC 98 by broth microdilution method; format: functional, Salmonella enterica subsp. enterica serovar Typhi; conditions: Salmonella enterica
[6] = system: Vibrio cholerae; assay: Antimicrobial activity against Vibrio cholerae MTCC 3906 by broth microdilution method; format: functional
[7] = system: Candida albicans; assay: Antimicrobial activity against Candida albicans MTCC 227 by broth microdilution method; format: functional; method in brief: as §1
[8] = system: Aspergillus fumigatus; assay: Antimicrobial activity against Aspergillus fumigatus MTCC 3008 by broth microdilution method; format: functional; method in brief: as §1
[9] = system: Mycobacterium tuberculosis; assay: Antitubercular activity against Mycobacterium tuberculosis H37Rv at 250 ug/ml; format: functional
[10] = system: Mycobacterium tuberculosis; assay: Antitubercular activity against Mycobacterium tuberculosis H37Rv; format: functional
Method in brief: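 M. tuberculosis H37Rv was grown on Lowenstein–Jensen medium with compound at a single concentration of 250, and compared against control tubes of medium alone with the organism. Results are given as % inhibition, and the concentration giving complete inhibition of colonies was taken as the active concentration.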

[11] = Antioxidant activity assessed as ferric ion reducing activity using fe3+-TPTZ at 200 mg/ml measured as ascorbic acid per 100 g sample by FRAP assay; format: physicochemical
Method in brief: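 FRAP assay, modified Benzie–Strain. Reagent combined TPTZ in 40 mM HCl, aqueous FeCl₃·6H₂O and acetate buffer at pH 3.6. Sample solution was mixed with 3 mL reagent and incubated 25 min at 37 °C. Fe(II)–TPTZ absorbance was read at 593 nm against an ascorbic acid standard. Results are given as ascorbic equivalents, mmol/100 g compound.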

Compound: Cc1nn(-c2ccccc2)c(-n2ccnc2)c1C=O
- MIC [1]: 500 µg/mL (≈ 1980 µM)
- MIC [2]: 250 µg/mL (≈ 991 µM)
- MIC [3]: 250 µg/mL (≈ 991 µM)
- MIC [4]: 100 µg/mL (≈ 396 µM)
- MIC [5]: 125 µg/mL (≈ 495 µM)
- MIC [6]: 250 µg/mL (≈ 991 µM)
- MIC [7]: > 1000 µg/mL
- MIC [8]: > 1000 µg/mL
- inhibition at 250 µg/mL [9]: 91%
- MIC [10]: 100 µg/mL (≈ 396 µM)
- Activity [11]: 242.88 mmol

Compound: Cc1cn(-c2c(C=O)c(C)nn2-c2ccccc2)cn1
- MIC [1]: 500 µg/mL (≈ 1880 µM)
- MIC [2]: 100 µg/mL (≈ 376 µM)
- MIC [3]: 150 µg/mL (≈ 563 µM)
- MIC [4]: 250 µg/mL (≈ 939 µM)
- MIC [5]: 200 µg/mL (≈ 751 µM)
- MIC [6]: 250 µg/mL (≈ 939 µM)
- MIC [7]: 250 µg/mL (≈ 939 µM)
- MIC [8]: 500 µg/mL (≈ 1880 µM)
- inhibition at 250 µg/mL [9]: 65%
- Activity [11]: 213.24 mmol

Compound: Cc1nn(-c2ccccc2)c(-n2ccnc2)c1-c1cc(-c2ccccc2)nc(N)c1C#N
- MIC [1]: 250 µg/mL (≈ 599 µM)
- MIC [2]: 200 µg/mL (≈ 479 µM)
- MIC [3]: 250 µg/mL (≈ 599 µM)
- MIC [4]: 250 µg/mL (≈ 599 µM)
- MIC [5]: 200 µg/mL (≈ 479 µM)
- MIC [6]: 250 µg/mL (≈ 599 µM)
- MIC [7]: 1000 µg/mL (≈ 2400 µM)
- MIC [8]: 1000 µg/mL (≈ 2400 µM)
- inhibition at 250 µg/mL [9]: 25%
- Activity [11]: 427.08 mmol

Compound: Cc1cn(-c2c(-c3cc(-c4ccccc4)nc(N)c3C#N)c(C)nn2-c2ccccc2)cn1
- MIC [1]: 500 µg/mL (≈ 1160 µM)
- MIC [2]: 100 µg/mL (≈ 232 µM)
- MIC [3]: 500 µg/mL (≈ 1160 µM)
- MIC [4]: 200 µg/mL (≈ 463 µM)
- MIC [5]: 250 µg/mL (≈ 579 µM)
- MIC [6]: 200 µg/mL (≈ 463 µM)
- MIC [7]: > 1000 µg/mL
- MIC [8]: > 1000 µg/mL
- inhibition at 250 µg/mL [9]: 84%
- Activity [11]: 401.81 mmol

Compound: Cc1nn(-c2ccccc2)c(-n2ccnc2)c1-c1cc(-c2ccc(-c3ccccc3)cc2)nc(N)c1C#N
- MIC [1]: 500 µg/mL (≈ 1010 µM)
- MIC [2]: 500 µg/mL (≈ 1010 µM)
- MIC [3]: 250 µg/mL (≈ 507 µM)
- MIC [4]: 100 µg/mL (≈ 203 µM)
- MIC [5]: 125 µg/mL (≈ 253 µM)
- MIC [6]: 500 µg/mL (≈ 1010 µM)
- MIC [7]: 500 µg/mL (≈ 1010 µM)
- MIC [8]: 500 µg/mL (≈ 1010 µM)
- inhibition at 250 µg/mL [9]: 45%
- Activity [11]: 497.1 mmol

Compound: Cc1cn(-c2c(-c3cc(-c4ccc(-c5ccccc5)cc4)nc(N)c3C#N)c(C)nn2-c2ccccc2)cn1
- MIC [1]: 125 µg/mL (≈ 246 µM)
- MIC [2]: 250 µg/mL (≈ 493 µM)
- MIC [3]: 250 µg/mL (≈ 493 µM)
- MIC [4]: 250 µg/mL (≈ 493 µM)
- MIC [5]: 200 µg/mL (≈ 394 µM)
- MIC [6]: 100 µg/mL (≈ 197 µM)
- MIC [7]: 500 µg/mL (≈ 985 µM)
- MIC [8]: 500 µg/mL (≈ 985 µM)
- inhibition at 250 µg/mL [9]: 23%
- Activity [11]: 495.9 mmol

Compound: Cc1nn(-c2ccccc2)c(-n2ccnc2)c1-c1cc(-c2ccc(Cl)cc2)nc(N)c1C#N
- MIC [1]: 100 µg/mL (≈ 221 µM)
- MIC [2]: 500 µg/mL (≈ 1110 µM)
- MIC [3]: 500 µg/mL (≈ 1110 µM)
- MIC [4]: 62.5 µg/mL (≈ 138 µM)
- MIC [5]: 200 µg/mL (≈ 443 µM)
- MIC [6]: 500 µg/mL (≈ 1110 µM)
- MIC [7]: 1000 µg/mL (≈ 2210 µM)
- MIC [8]: 500 µg/mL (≈ 1110 µM)
- inhibition at 250 µg/mL [9]: 16%
- Activity [11]: 490.33 mmol

Compound: Cc1cn(-c2c(-c3cc(-c4ccc(Cl)cc4)nc(N)c3C#N)c(C)nn2-c2ccccc2)cn1
- MIC [1]: 200 µg/mL (≈ 429 µM)
- MIC [2]: 500 µg/mL (≈ 1070 µM)
- MIC [3]: 500 µg/mL (≈ 1070 µM)
- MIC [4]: 200 µg/mL (≈ 429 µM)
- MIC [5]: 250 µg/mL (≈ 537 µM)
- MIC [6]: 250 µg/mL (≈ 537 µM)
- MIC [7]: 1000 µg/mL (≈ 2150 µM)
- MIC [8]: 500 µg/mL (≈ 1070 µM)
- inhibition at 250 µg/mL [9]: 22%
- Activity [11]: 404.8 mmol

Compound: Cc1nn(-c2ccccc2)c(-n2ccnc2)c1-c1cc(-c2ccc(Br)cc2)nc(N)c1C#N
- MIC [1]: 200 µg/mL (≈ 403 µM)
- MIC [2]: 200 µg/mL (≈ 403 µM)
- MIC [3]: 200 µg/mL (≈ 403 µM)
- MIC [4]: 100 µg/mL (≈ 201 µM)
- MIC [5]: 200 µg/mL (≈ 403 µM)
- MIC [6]: 200 µg/mL (≈ 403 µM)
- MIC [7]: 500 µg/mL (≈ 1010 µM)
- MIC [8]: 500 µg/mL (≈ 1010 µM)
- inhibition at 250 µg/mL [9]: 37%
- Activity [11]: 67.63 mmol

Compound: Cc1cn(-c2c(-c3cc(-c4ccc(Br)cc4)nc(N)c3C#N)c(C)nn2-c2ccccc2)cn1
- MIC [1]: 250 µg/mL (≈ 490 µM)
- MIC [2]: 62.5 µg/mL (≈ 122 µM)
- MIC [3]: 100 µg/mL (≈ 196 µM)
- MIC [4]: 500 µg/mL (≈ 980 µM)
- MIC [5]: 500 µg/mL (≈ 980 µM)
- MIC [6]: 250 µg/mL (≈ 490 µM)
- MIC [7]: 1000 µg/mL (≈ 1960 µM)
- MIC [8]: > 1000 µg/mL
- inhibition at 250 µg/mL [9]: 84%
- Activity [11]: 70.61 mmol

Compound: Cc1nn(-c2ccccc2)c(-n2ccnc2)c1-c1cc(-c2ccc(F)cc2)nc(N)c1C#N
- MIC [1]: 200 µg/mL (≈ 459 µM)
- MIC [2]: 200 µg/mL (≈ 459 µM)
- MIC [3]: 500 µg/mL (≈ 1150 µM)
- MIC [4]: 500 µg/mL (≈ 1150 µM)
- MIC [5]: 500 µg/mL (≈ 1150 µM)
- MIC [6]: 200 µg/mL (≈ 459 µM)
- MIC [7]: 1000 µg/mL (≈ 2300 µM)
- MIC [8]: 1000 µg/mL (≈ 2300 µM)
- inhibition at 250 µg/mL [9]: 15%
- Activity [11]: 405.2 mmol

Compound: Cc1cn(-c2c(-c3cc(-c4ccc(F)cc4)nc(N)c3C#N)c(C)nn2-c2ccccc2)cn1
- MIC [1]: 100 µg/mL (≈ 222 µM)
- MIC [2]: 500 µg/mL (≈ 1110 µM)
- MIC [3]: 250 µg/mL (≈ 556 µM)
- MIC [4]: 500 µg/mL (≈ 1110 µM)
- MIC [5]: 250 µg/mL (≈ 556 µM)
- MIC [6]: 100 µg/mL (≈ 222 µM)
- MIC [7]: > 1000 µg/mL
- MIC [8]: 1000 µg/mL (≈ 2220 µM)
- inhibition at 250 µg/mL [9]: 62%
- Activity [11]: 392.66 mmol
